Test results as given in ChEMBL document CHEMBL1123837, “1-Amino-substituted 4-methyl-5H-pyrido[3',4':4,5]pyrrolo[3,2-c]pyridines: a new class of antineoplastic agents” (J Med Chem, 1987).
Active and inactive are the calls of the source. No cut-off for these calls is given here.

Key:
[1] = system: Calf thymus DNA; assay: Binding affinity for DNA by ethidium bromide displacement assay; type: nucleic-acid assay; conditions: Bos taurus
How it was run: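 Competitive ethidium bromide displacement with calf thymus DNA at 10 µg/mL in 20 mM Na phosphate buffer, 0.1 M NaCl, 1 mM EDTA, pH 7.4. The apparent DNA affinity constant is given in 10^6 M^-1 ± standard deviation, from 6 values across two independent experiments.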

[2] = system: L1210; assay: In vitro cytotoxicity against L1210 cells was determined after 48 hours of incubation; type: functional, Mus musculus; conditions: Mus musculus, L1210, 48 h; read-out: ID50 (the source's name)
How it was run: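 Exponentially growing L1210 cells were cultured in RPMI 1640 with 2 mM glutamine, penicillin/streptomycin and 10% fetal calf serum, under 5% CO2 at 37 °C. Drugs dissolved in distilled water were added to cells at 0.8 × 10^5 cells/mL for 48 h, then cells were counted. ID50 was estimated by regression of dose-response data, as the mean of two values from two independent experiments.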

[3] = system: Mus musculus; assay: In vivo antitumor activity was determined against P388 leukemia cells expressed as treated/control at the dose of (80)mg/kg;T = toxic at this dose; type: functional, organism-based
How it was run: (§1)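 Following NCI protocols, 10^6 viable P388 leukemia cells were inoculated ip on day 0 into male or female CDF1 hybrid mice, 10 per test group. Compounds in distilled water were given ip (0.1 mL/10 g body weight) at various doses on days 1–5. T/C = median survival day of treated / median survival day of negative controls × 100.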

[4] = system: Mus musculus; assay: In vivo antitumor activity was determined against P388 leukemia cells expressed as treated/control at the dose of (1.25-40)mg/kg; IA = Inactive; type: functional, organism-based; how it was run: as §1
[5] = system: Mus musculus; assay: In vivo antitumor activity was determined against P388 leukemia cells expressed as treated/control at the dose of (1.25-80)mg/kg; IA = Inactive; type: functional, organism-based; how it was run: as §1
[6] = system: Mus musculus; assay: In vivo antitumor activity was determined against P388 leukemia cells expressed as treated/control at the dosae of (2.5-40)mg/kg; IA = Inactive; type: functional, organism-based; how it was run: as §1
[7] = system: Mus musculus; assay: In vivo antitumor activity was determined against P388 leukemia cells expressed as treated/control at the dose of (5-50)mg/kg; IA = Inactive; type: functional, organism-based; how it was run: as §1

SMILES | K aff [1] [M⁻¹] | IC50 [2] [µM] | T/C [3] | T/C [4] | T/C [5] | T/C [6] | T/C [7]
CCN(CC)CCCN(C)c1ncc(C)c2c1c1cnccc1n2C | 3000 | 52 | Toxic | inactive |  |  | 
CCN(CC)CCCNc1ncc(C)c2c1c1cnccc1n2Cc1ccccc1 | 2000 | 6.4 |  |  |  | inactive | 

More lines, main results first:

K aff [1] [M⁻¹] | SMILES | IC50 [2] [µM] | T/C [3] | T/C [4] | T/C [5] | T/C [6] | T/C [7]
27000 | Cc1c[nH]c(NCCCN2CCN(C)CC2)c2c3cnccc3nc1-2 | 59 |  |  | inactive |  | 
20000 | Cc1c[nH]c(NCCCN2CCOCC2)c2c3cnccc3nc1-2 | 19.2 |  | inactive |  |  | 
17000 | CCN(CC)CCCNc1nccc2c1c1cnccc1n2C | 1.6 |  |  |  |  | inactive
